These results are taken from ChEMBL document CHEMBL4680377, “Discovery of a Novel Series of Pyridone-Based EP3 Antagonists for the Treatment of Type 2 Diabetes” (ACS Med Chem Lett, 2021).

Data set [1] in a line: Apparent permeability across apical to basolateral side in dog MDCK cells. Type of data set: ADME, cell-based, Canis lupus familiaris.
Data set [2] can be described thus: Metabolic stability in rat liver microsomes assessed as intrinsic clearance half life. Type of data set: ADME, Microsome. (In general: Liver microsomes are vesicles of endoplasmic reticulum, rich in cytochrome P450 enzymes.)
In data set [3] the target is T1, Prostaglandin E2 receptor EP3 subtype (Homo sapiens, UniProt P43115).
T1 sequence (P43115 whole entry): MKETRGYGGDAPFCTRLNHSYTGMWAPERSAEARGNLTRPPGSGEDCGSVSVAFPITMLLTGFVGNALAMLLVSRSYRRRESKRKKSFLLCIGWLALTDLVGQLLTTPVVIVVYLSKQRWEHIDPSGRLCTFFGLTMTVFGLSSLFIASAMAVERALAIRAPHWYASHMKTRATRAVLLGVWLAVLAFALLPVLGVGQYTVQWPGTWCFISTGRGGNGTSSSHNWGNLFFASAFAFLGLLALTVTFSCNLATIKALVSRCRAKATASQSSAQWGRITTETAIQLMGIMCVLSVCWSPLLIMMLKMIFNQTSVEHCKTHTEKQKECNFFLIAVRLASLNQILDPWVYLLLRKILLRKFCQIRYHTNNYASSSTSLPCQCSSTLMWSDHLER
In words: Displacement of [3H]-PGE2 from human EP3 expressed in Chem-1 cell membranes incubated for 2 hrs by TopCount scintillation plate reader analysis. Details: species or system Membrane. On the technique in general: Loss of bound radioactivity is the signal in a displacement assay; it reports binding, not function.

Data set [4] can be described thus: Kinetic solubility of compound at pH 2. Type of data set: physicochemical. The note with it: buffer, read-out: Kinetic_solubility.
Data set [5] in a line: Kinetic solubility of compound in PBS buffer. Type of data set: physicochemical. The note with it: read-out: Kinetic_solubility.
The nature of data set [6]: Metabolic stability in human liver microsomes assessed as intrinsic clearance half life. Type of data set: ADME, Microsome.
Data set [7] addresses T1, Prostaglandin E2 receptor EP3 subtype. The data set can be described thus: Antagonist activity at human EP3 expressed in CHO cells assessed as suppression of sulprostone-induced inhibition of forskolin induced cAMP production measured after 30 mins by HTR-FRET assay. It counts as functional, cell-based. Background: Changes in cAMP serve as a functional read-out for many G protein-coupled receptors.

The nature of data set [8]: Clearance in Sprague-Dawley rat at 2 mg/kg, iv measured up to 24 hrs by LC-MS/MS analysis. Type of data set: ADME, organism-based. The conditions noted are these: in vivo. The procedure, abridged: (§1)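 Sprague-Dawley rats, n = 3 per route, sampled over 24 h. Full PK: iv 2 mg/kg in 20% HPbCD with po 10 mg/kg given either in 0.5% HPMC or in 20% HPbCD, depending on study. Fast PK: po only, 10 mg/kg in 0.5% HPMC.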

Data set [9] can be described thus: Cmax in Sprague-Dawley rat at 10 mg/kg, po measured up to 24 hrs by LC-MS/MS analysis. Type of data set: ADME, organism-based. Details: route oral, dose 10 mg/kg, time <=24. The conditions noted are these: in vivo. The procedure, abridged: as §1
Data set [10] is described as follows: Half life in Sprague-Dawley rat at 10 mg/kg, po measured up to 24 hrs by LC-MS/MS analysis. It counts as ADME, organism-based. The note with it: in vivo. The method in brief: as §1
The nature of data set [11]: Volume of distribution at steady state in Sprague-Dawley rat at 2 mg/kg, iv measured up to 24 hrs by LC-MS/MS analysis. The conditions noted are these: in vivo, read-out: Vdss. Type of data set: ADME, organism-based. The procedure, abridged: as §1
Data set [12] is described as follows: AUClast in Sprague-Dawley rat at 10 mg/kg, po measured up to 24 hrs by LC-MS/MS analysis. The arrangement: route oral, dose 10 mg/kg, time <=24. The note with it: in vivo. Type of data set: ADME, organism-based. The method in brief:
as §1

Data set [13] in a line: Oral bioavailability in Sprague-Dawley rat at 10 mg/kg measured up to 24 hrs by LC-MS/MS analysis. Type of data set: ADME, organism-based. The conditions noted are these: in vivo. The method in brief:
as §1

A short description of data set [14]: Plasma protein binding in human. Type of data set: ADME, cell-free. The note with it: read-out: PPB (converted).
The nature of data set [15]: Plasma protein binding in rat. It counts as ADME, cell-free. The conditions noted are these: read-out: PPB (converted).
Data set [16] concerns the target T2, Prostaglandin E2 receptor EP3 subtype (Rattus norvegicus, UniProt P34980).
T2 sequence (P34980 whole entry): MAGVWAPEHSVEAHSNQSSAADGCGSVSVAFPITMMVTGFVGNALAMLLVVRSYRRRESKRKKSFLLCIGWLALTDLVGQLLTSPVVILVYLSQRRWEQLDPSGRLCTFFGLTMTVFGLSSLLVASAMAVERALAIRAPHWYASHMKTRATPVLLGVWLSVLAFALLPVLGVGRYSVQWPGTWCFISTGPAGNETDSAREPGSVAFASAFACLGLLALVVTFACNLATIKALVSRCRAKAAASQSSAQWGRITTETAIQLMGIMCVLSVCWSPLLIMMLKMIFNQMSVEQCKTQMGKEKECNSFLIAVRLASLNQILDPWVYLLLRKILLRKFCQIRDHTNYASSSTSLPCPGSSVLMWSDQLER
The data set can be described thus: Binding affinity to rat EP3.

Converted amounts (≈) assume the structure as drawn.

With `CC(C)[C@@H](c1ccc(-c2ccc3cccc(F)c3c2)[nH]c1=O)[C@@H]1OC(=O)NC1=O` (relative stereo), the Papp A→B (commonly the apparent permeability from the apical to the basolateral side of a cell layer) in data set [1] was 3.15 ×10⁻⁶ cm/s. The figures for the half-life in data set [2] and in [6] were 1.27 h and > 3 h, respectively. For the same molecule, in data set [3], the affinity corresponds to a Ki of 85 nM. Further, the solubility kinetic in data set [4] is 6.9 µM (≈ 2.72 µg/mL); in [5], 27.4 µM (≈ 10.8 µg/mL). The IC50 (in general, the point on the concentration scale where inhibition reaches its midpoint) in data set [7] was 610 nM.

For the molecule `C/C(=C1/OC(=O)NC1=O)C(c1ccc(-c2ccc3cccc(F)c3c2)[nH]c1=O)C(C)C` (stereo not drawn), in data set [8], the clearance (in general, the volume of plasma or blood freed of the substance per unit of time) was 15.6 mL/min/kg. Moreover, in data set [9], the peak level (Cmax) was 1230 ng/mL. Further, the half-life (commonly the time needed for the level to fall by half in the phase considered) was > 3 h in data set [2], 4 h in [10] and > 3 h in data set [6]. Further, in data set [3], the affinity corresponds to a Ki of 17 nM. The Vd in data set [11] stood at 1.96 L/kg. Also, the figures for the solubility kinetic in [4] and in data set [5] were 12.7 µM (≈ 5.34 µg/mL) and 17.2 µM (≈ 7.23 µg/mL), respectively. The AUC(0-t) – broadly, exposure summed from dosing to a finite time, without extrapolation to infinity – at 24 h in [12] was 12.7 µg·h/mL. Besides, the IC50 in data set [7] turned out to be 39 nM. Besides, the bioavailability in [13] came to 118%.

Consider `CC(C)[C@H](C[C@@H]1OC(=O)NC1=O)c1ccc(-c2ccc3cccc(F)c3c2)[nH]c1=O` (relative stereo), for which the Papp A→B in [1] worked out at 10.8 ×10⁻⁶ cm/s. Besides, in data set [9], the peak level (Cmax) was 44100 ng/mL. Further, the half-life in [2] was determined as 0.503 h; in [6] it was 2.07 h. Affinity in data set [3] was put at a Ki of 8 nM. For the same molecule, the fraction unbound in [14] was 0.0032; in data set [15] it was 0.0021. The values for the solubility kinetic in data set [4] and in data set [5] were 25.1 µM (≈ 10.3 µg/mL) and 21.1 µM (≈ 8.62 µg/mL), respectively. Also, the AUC(0-t) at 24 h in [12] stood at 218 µg·h/mL. The IC50 in data set [7] is 27 nM.

Turning to `CCn1ncc2c(F)cc(-c3ccc(C(/C=C4\OC(=O)NC4=O)(CC)CC)c(=O)[nH]3)cc21`, the clearance in [8] came out at 0.93 mL/min/kg. The Cmax (in general, the maximum level reached in the sampled fluid or tissue) in data set [9] came to 8740 ng/mL. Moreover, the figures for the half-life in [2], in [10] and in data set [6] were > 3 h, 9.8 h and > 3 h, respectively. The Vd in data set [11] turned out to be 0.24 L/kg. Besides, the figures for the fraction unbound in [14] and in [15] were 0.0011 and 0.0018, respectively. For the same molecule, the solubility kinetic was 21.7 µM (≈ 9.51 µg/mL) in [4] and 30.8 µM (≈ 13.5 µg/mL) in data set [5]. Moreover, the AUC(0-t) at 24 h in data set [12] was found to be 100 µg·h/mL. In addition, the bioavailability in data set [13] was 54.9%.

Consider `CC(C)C(/C=C1\OC(=O)NC1=O)c1ccc(-c2ccc3cccc(F)c3c2)[nH]c1=O` (stereo not drawn), for which the Papp A→B in data set [1] was determined as 9.9 ×10⁻⁶ cm/s. The molecule also displayed a clearance in data set [8] of 1.06 mL/min/kg. In [9], this molecule returned a Cmax of 24600 ng/mL. Also, the results for the half-life in [2], in data set [10] and in data set [6] were > 3 h, 4.6 h and > 3 h, respectively. Besides, the Vd in data set [11] turned out to be 0.23 L/kg. In addition, the fraction unbound is 0.0008 in [14] and 0.0001 in data set [15]. The solubility kinetic in [4] came out at 8 µM (≈ 3.25 µg/mL); in [5], 28 µM (≈ 11.4 µg/mL). The AUC(0-t) at 24 h in data set [12] was 159 µg·h/mL. Moreover, the Ki – broadly, the equilibrium dissociation constant of an inhibitor or competing ligand from its target – in [16] is 1 nM. Further, the bioavailability in data set [13] was determined as 97.7%.

Turning to `CC(C)/C(=C1\C(=O)NC(=O)N1C)c1ccc(-c2ccc3cccc(F)c3c2)[nH]c1=O`, the Papp A→B in data set [1] amounted to 6.85 ×10⁻⁶ cm/s. In addition, the half-life in [2] and in data set [6] was > 3 h in each case. For the same molecule, the Ki in data set [3] came to 85 nM. Also, the results for the solubility kinetic in data set [4] and in data set [5] were 11.1 µM (≈ 4.5 µg/mL) and 22.5 µM (≈ 9.12 µg/mL), respectively. Also, the IC50 in data set [7] was determined as 350 nM.

Consider `CC(C)[C@@H](c1ccc(-c2ccc3cccc(F)c3c2)[nH]c1=O)[C@H]1OC(=O)NC1=O` (relative stereo), for which, in data set [1], the Papp A→B is 9.14 ×10⁻⁶ cm/s. The half-life is 1.93 h in data set [2] and > 3 h in [6]. The molecule also had a Ki in data set [3] of 27 nM. For the same molecule, the solubility kinetic came to 5.4 µM (≈ 2.13 µg/mL) in data set [4] and 31.6 µM (≈ 12.5 µg/mL) in [5]. Moreover, the IC50 in data set [7] was 92 nM.

Regarding `CCC(/C=C1\OC(=O)NC1=O)(CC)c1ccc(-c2ccc3cccc(F)c3c2)[nH]c1=O`, the Cmax in [9] turned out to be 58100 ng/mL. Further, the half-life was > 3 h in data set [2] and 0.948 h in data set [6]. Moreover, the solubility kinetic in data set [4] was 13.5 µM (≈ 5.68 µg/mL); in [5] it was 32.6 µM (≈ 13.7 µg/mL). The molecule also came in with an AUC(0-t) at 24 h in data set [12] of 327 µg·h/mL.

As for `CC(C)[C@H](C[C@H]1OC(=O)NC1=O)c1ccc(-c2ccc3cccc(F)c3c2)[nH]c1=O` (relative stereo), the Papp A→B in data set [1] came to 10.3 ×10⁻⁶ cm/s. In addition, the half-life in [2] stood at 0.95 h; in data set [6], 1.68 h. The molecule also showed a Ki in data set [3] of 6 nM. Besides, the solubility kinetic stood at 24.4 µM (≈ 9.97 µg/mL) in data set [4] and 35.4 µM (≈ 14.5 µg/mL) in data set [5]. Also, the IC50 in data set [7] was determined as 15 nM.
